# Measured values reported in ChEMBL document CHEMBL3870363, “Systematic Study of Effects of Structural Modifications on the Aqueous Solubility of Drug-like Molecules” (ACS Med Chem Lett, 2017).
# What was measured:
# [1] = Aqueous solubility of the compound in Britton-Robinson buffer at pH 6.5 measured after 2 days by saturation shake flask based UV-vis spectroscopy; format: physicochemical
# Summary of the method: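 Shake-flask method: saturated solutions formed by stirring 2 days in Britton–Robinson buffer (pH 6.5), then filtered through a 0.2 μm pore syringe filter and quantified by UV–vis. Piroxicam served as a repeated control.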
# [2] = molecular target: T1, Macrophage migration inhibitory factor (Homo sapiens, UniProt P14174); experiment: Inhibition of recombinant human MIF tautomerase activity expressed in Escherichia coli assessed as borate-enol complex formation using 4-hydroxyphenyl pyruvic acid as substrate preincubated for 20 mins followed by substrate addition measured for 175 sec by spectrophotometric analysis
# T1 sequence (P14174 whole entry): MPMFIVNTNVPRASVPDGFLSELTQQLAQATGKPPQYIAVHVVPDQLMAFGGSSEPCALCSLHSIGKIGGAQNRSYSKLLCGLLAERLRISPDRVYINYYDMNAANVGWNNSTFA
# [3] = Equilibrium solubility of the compound in Britton-Robinson buffer stirred for 6 hrs followed by sedimentation for 18 hrs by saturation shake flask based UV-vis spectroscopy; format: physicochemical
Structure (SMILES),solubility thermodynamic at 48 h [1] [µg/mL],Ki [2] [nM],solubility thermodynamic at 6 h [3] [µg/mL]
O=C(O)COCCOc1ccc2nc(-c3cn(-c4ccc(O)c(F)c4)nn3)ccc2c1,867,37,–
O=C(O)COc1ccc2nc(-c3cn(-c4ccc(O)c(F)c4)nn3)ccc2c1,37,–,–
NCCOCCOc1ccc2nc(-c3cn(-c4ccc(O)cc4)nn3)ccc2c1.O=C(O)C(F)(F)F,13.9,–,–
O=C(O)c1cccc(Oc2cccc3nc(-c4cn(-c5ccc(O)c(F)c5)nn4)ccc23)c1,47.2,–,–
COCCOc1cccc(Oc2cccc3nc(-c4cn(-c5ccc(O)c(F)c5)nn4)ccc23)c1,6.1,24,–
O=C(O)CCCOc1ccc2nc(-c3cn(-c4ccc(O)c(F)c4)nn3)ccc2c1,19.2,–,–
Oc1ccc(-n2cc(-c3ccc4cc(OCC5CCCCO5)ccc4n3)nn2)cc1 (stereo not drawn),3.4,270,–
O=C(O)COc1ccc2nc(-c3cn(-c4ccccc4)nn3)ccc2c1,1050,1370,–
Oc1ccc(-n2cc(-c3ccc4ccccc4n3)nn2)cc1,2.2,–,–
Oc1ccc(-n2cc(-c3ccc4cc(OCCOCCN5CCOCC5)ccc4n3)nn2)cc1F,27.2,–,–
NCCOCCOc1ccc2nc(-c3cn(-c4ccc(O)c(F)c4)nn3)ccc2c1.O=C(O)C(F)(F)F,9.1,–,–
CN1C(C(=O)Nc2ccccn2)=C(O)c2ccccc2S1(=O)=O [PIROXICAM],6.5,–,6.36

# Further lines, results first:
solubility thermodynamic at 48 h [1] [µg/mL],Ki [2] [nM],solubility thermodynamic at 6 h [3] [µg/mL],Structure (SMILES)
3.6 to 4,–,–,COCCOc1ccc2nc(-c3cn(-c4ccc(O)cc4)nn3)ccc2c1
3.7,–,–,NCCOc1ccc2nc(-c3cn(-c4ccc(O)cc4)nn3)ccc2c1.O=C(O)C(F)(F)F
2.4,147,–,COCCOCCOc1ccc2nc(-c3cn(-c4ccc(O)cc4)nn3)ccc2c1
365,–,–,O=C(O)COc1ccc2nc(-c3cn(-c4ccc(O)cc4)nn3)ccc2c1
2.6,–,–,OCCOc1ccc2nc(-c3cn(-c4ccc(O)cc4)nn3)ccc2c1
